PfG6PD inh: PfG6PD (Plasmodium falciparum) enzyme inhibition. 350,000 tested, 0.78% active. PfGluPho enzyme, NADPH resazurin-diaphorase fluorescence. inhibition, % at 20 µM;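 active means inhibition reaching at least a set limit at 20 µM in the primary screen, cut at about 59% in these data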
EP2 mod: modulators of human EP2 prostaglandin E2 receptor. P43116. EP2-expressing cells, cAMP HTRF FRET, PGE2 co-stimulation. induction, % at 25 µM. 260,000 tested, 0.83% active. AID 940;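 active means compounds whose cAMP rise, as percent of the full-agonist control response, exceeds 60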;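 further: rat C6 glioma line stably carrying human EP2 under a CMV promoter; the protocol text gives 20 µM as final concentration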
Target sequence (P43116 whole entry, looked up): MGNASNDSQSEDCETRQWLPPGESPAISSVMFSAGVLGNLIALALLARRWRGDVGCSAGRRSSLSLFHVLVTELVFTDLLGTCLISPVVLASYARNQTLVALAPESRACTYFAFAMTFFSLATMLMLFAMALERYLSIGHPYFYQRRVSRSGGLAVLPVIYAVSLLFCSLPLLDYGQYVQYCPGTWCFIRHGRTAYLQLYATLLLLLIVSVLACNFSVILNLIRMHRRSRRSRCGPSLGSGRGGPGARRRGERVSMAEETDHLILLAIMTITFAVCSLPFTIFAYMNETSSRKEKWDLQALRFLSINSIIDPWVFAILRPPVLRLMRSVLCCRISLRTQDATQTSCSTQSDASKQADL
PGE2 EP2 inh: blocks the human prostaglandin E2 receptor EP2; P43116; C6 glioma cells expressing human EP2, cAMP TR-FRET; cells stimulated with saturating PGE2; inhibition, % at 25 µM; 260,000 tested, 0.52% active; AID 1422;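 active means percent inhibition above 40 after rounding to a whole number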;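 further: rat C6 glioma host cells with rolipram phosphodiesterase inhibitor present; the protocol text gives 20 µM as final concentration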
PHOSPHO1 block: PHOSPHO1 (human) inhibition; Q8TCT1; recombinant PHOSPHO1, absorbance phosphatase assay; inhibition, % at 13.3 µM; 290,000 tested, 1.1% active; in the data active means inhibition above about 60%
Target sequence (Q8TCT1 whole entry, looked up): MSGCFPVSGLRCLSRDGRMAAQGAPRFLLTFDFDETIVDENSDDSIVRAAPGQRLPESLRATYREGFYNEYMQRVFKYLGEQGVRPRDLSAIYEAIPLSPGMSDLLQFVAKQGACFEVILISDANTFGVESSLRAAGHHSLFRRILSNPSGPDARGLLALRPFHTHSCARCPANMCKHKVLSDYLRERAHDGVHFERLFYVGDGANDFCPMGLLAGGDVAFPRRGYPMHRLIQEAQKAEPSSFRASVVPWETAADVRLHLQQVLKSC
HKDC1 inh: inhibitors of human hexokinase HKDC1; Q2TB90; 340,000 tested, 0.16% active; inhibition, % at 20 µM; recombinant HKDC1, G6PDH/diaphorase resazurin coupled fluorescence; AID 493160;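 active means inhibition above about 35% when tested at 20 µM, limit read from the data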
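test system = in-house recombinant HK5 (HKDC1) enzyme | amount = HKDC1 at 5 µg/mL | control set = DMSO-enzyme wells negative, buffer-substituted wells positive | compound = one dose of 20 µM, 1% DMSO | schedule = reaction time 90 min, room temperature, protected from light | technique = resorufin fluorescence at 613 nm | reagent = glucose with 1 mM ATP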
TbHK1 inh: blocks Trypanosoma brucei hexokinase 1 activity; recombinant TbHK1, G6PDH-coupled NADH A340; inhibition, % at 10 µM; 220,000 tested, 0.11% active; AID 1430;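 active means inhibition of 50% or more in the single-dose primary screen; inactive means inhibition below 50%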
EP2 confirm: EP2 receptor cAMP induction, counter-screens negative; AID 1080; shares compounds with EP2 mod; calls only at 20 µM (by protocol); 1,300 tested, 47% active; C6 glioma EP2 cells, cAMP HTRF induction; plus low (about EC15) PGE2 agonist;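 active means cAMP induction above 50% in the main assay while under 30% in all four parallel counter assays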;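 further: rat C6 glioma cells stably expressing human EP2 receptor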
G6PDH ctr: counter-screen for TbHK1 inhibitors: Leuconostoc G6PDH inhibition; shares compounds with TbHK1 inh; purified G6PDH, NADH absorbance, 1 h; inhibition, % at 10 µM; 210 tested, 7% active;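 active means at least 50% inhibition in the glucose-6-phosphate dehydrogenase coupled counterscreen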
TbHK1 confirm: T. brucei hexokinase 1 inhibition, rescreen | shares compounds with TbHK1 inh | recombinant TbHK1, G6PDH-coupled NADH A340 absorbance | inhibition, % at 10 µM | 210 tested, 10% active;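 active means inhibition of at least 50% in both of the two screening runs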
PfG6PD confirm: confirmation of Plasmodium falciparum G6PD inhibitors; shares compounds with PfG6PD inh; AID 504753; inhibition, % at 20 µM; recombinant PfGluPho, NADPH-diaphorase-resazurin fluorescence; 2,400 tested, 34% active;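 active means inhibition of at least 50% at 20 µM in any single replicate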
Large screens that a line does not name were inactive (follow-up assays come after a bar, where shown). An excerpt weighted towards active compounds, which were near 2.5% of everything screened.

O=C(Nc1cccc(NC(=O)c2ccc(Br)o2)n1)c1ccc(Br)o1	none
O=S(=O)(c1cccs1)N1CN(Cc2cccs2)c2nc3ccccc3nc21	PfG6PD inh 69, EP2 mod 65 | EP2 confirm inactive | PfG6PD confirm inactive
Cc1ccc(C23CC4CC(CC(NC(=O)NCCN(C)C)(C4)C2)C3)cc1	none
COc1cc(C=O)ccc1OC(=O)c1ccc(C(C)C)cc1	EP2 mod 74.3 | EP2 confirm inactive
O=C(Nc1c[nH]c(=O)[nH]c1=O)c1ccc2c(c1)C(=O)N(c1cccc([N+](=O)[O-])c1)C2=O	TbHK1 inh 56 | G6PDH ctr 84 | TbHK1 confirm 70
CCn1c(SCC(=O)Nc2nc3ccccc3s2)nnc1-c1ccco1	none (no result: PfG6PD inh, PHOSPHO1 block, HKDC1 inh, TbHK1 inh)
Cc1ccc(S(=O)(=O)c2nc(-c3ccccc3Cl)oc2N(C)C)cc1	none (no result: EP2 mod, PGE2 EP2 inh, TbHK1 inh)
O=C(NCC(=O)N1CC(O)CC1C(=O)N1CC(O)CC1C(=O)OCc1ccccc1)OCc1ccccc1 (stereo not given)	none
CCOP(=O)(OCC)c1nc(Cc2ccccc2)oc1NCc1ccccc1	none
CC1=CC(C)(C)N(C(=O)c2ccccc2)c2ccccc21	EP2 mod 72 | EP2 confirm inactive
CCC(C)NC(=O)Cn1nc(-c2ccc(C)o2)cc(N)c1=O (stereo not given)	none (no result: PfG6PD inh, PHOSPHO1 block, HKDC1 inh, TbHK1 inh)
CCCOc1ccc(C(CC(=O)O)NC(=O)C23CC4CC(CC(C4)C2)C3)cc1 (stereo not given)	TbHK1 inh 60 | G6PDH ctr inactive | TbHK1 confirm inactive
COC(=O)C1C(c2ccccc2)C(C(=O)N2CCN(C)CC2)C1c1ccccc1 (stereo not given)	TbHK1 inh 53 | G6PDH ctr inactive | TbHK1 confirm inactive
O=C(CSc1nnc(-c2ccc(S(=O)(=O)N3CCCC3)cc2)o1)NC1CCCCC1	none (no result: PfG6PD inh, PHOSPHO1 block, HKDC1 inh, TbHK1 inh)
CC(=O)N1N=C2/C(=C/c3ccccc3)CCCC2C1c1ccccc1 (stereo not given)	EP2 mod 70 | EP2 confirm inactive
CCCN1C(=O)/C(=C2/C=Cc3ccccc3N2CC)SC1=S	none
S=C(Nc1cccc(Cl)c1)N(CCCN1CCCC1)Cc1cccn1Cc1ccc(Cl)cc1	TbHK1 inh 51 | G6PDH ctr inactive | TbHK1 confirm inactive
Cc1ccc(C2CC2c2n[nH]c(=S)n2-c2ccc(C)cc2)cc1 (stereo not given)	PHOSPHO1 block 90 | EP2 confirm inactive
CCC(=O)N(CCC(Cc1ccccc1)c1ccco1)Cc1ccco1 (stereo not given)	EP2 mod 77 | EP2 confirm inactive
CCCCN1C(=O)/C(=C2\SC(N3CCCCC3)=NC2=O)c2ccccc21	PfG6PD inh 65, EP2 mod 65 | EP2 confirm active | PfG6PD confirm inactive
CCCCc1ccc(/C=C2/C(=O)ON=C2c2ccccc2)s1	TbHK1 inh 55 | G6PDH ctr inactive | TbHK1 confirm 55
COc1ccc(Cc2nnc(NC(=O)COc3ccc(Cl)cc3)s2)cc1OC	none (no result: PfG6PD inh, PHOSPHO1 block, HKDC1 inh, TbHK1 inh)
Cc1ccc(C)n1-c1ccc(N(C)C)cc1	PfG6PD inh 63, EP2 mod 66 | EP2 confirm inactive | PfG6PD confirm inactive
CSc1nnc(-c2ccccc2)o1	TbHK1 inh 55 | G6PDH ctr inactive | TbHK1 confirm inactive
CCn1c(CNc2ccc(OC)cc2)nnc1SCc1c(Cl)cccc1Cl	none (no result: PfG6PD inh, PHOSPHO1 block, HKDC1 inh, TbHK1 inh)
O=C(Nc1ccccc1Br)c1ccccc1-c1ccccc1	EP2 mod 70 | EP2 confirm active
COc1ccc(C2CC(c3ccccc3)=NN2C(=O)c2cccs2)cc1 (stereo not given)	none
Cc1occc1-c1nn(C2CCN(C(=O)Cc3ccc(F)cc3)CC2)c(=O)o1	none (no result: PfG6PD inh, PHOSPHO1 block, HKDC1 inh, TbHK1 inh)
O=c1c2ccccc2c(=O)n(Cc2ccccc2)n1Cc1ccccc1	EP2 mod 66 | EP2 confirm active
Cc1ccc2c(c1)N(Cc1ccccn1)C(=O)C(C)O2 (stereo not given)	none
COc1ccc2c(c1)N(CCCS(=O)(=O)[O-])/C(=C/c1cccc[n+]1C)S2	none (no result: PfG6PD inh, PHOSPHO1 block, HKDC1 inh, TbHK1 inh)
COc1ccc(C(=O)c2oc3ccccc3c2NC(C)=O)cc1	none
CC(=O)Nc1ccc(NC(=O)C2CC(=O)N(c3cccc(C)c3C)C2)cc1 (stereo not given)	TbHK1 inh 51 | G6PDH ctr inactive | TbHK1 confirm inactive
CCC(C)(C)NC(=O)Cn1c(-c2ccc(C)cc2)noc1=O	none
COc1cc2c(cc1CN(CCCN(C)C)Cc1ccccn1)OCO2	none (no result: PfG6PD inh, PHOSPHO1 block, HKDC1 inh, TbHK1 inh)
CC(C)c1nnc2n1N=C(c1ccc(Cl)cc1)CS2	none (no result: EP2 mod, PGE2 EP2 inh, PHOSPHO1 block, TbHK1 inh)
CC(=O)CCc1oc2ccc(C)cc2c1-c1ccccc1	none
C=CCn1c(SCC(=O)NCC(=O)OCC)nnc1-c1ccccn1	TbHK1 inh 50 | G6PDH ctr inactive | TbHK1 confirm inactive
CCOC(=O)NC(NC(=O)OCC)C(=O)c1ccccc1	TbHK1 inh 65 | G6PDH ctr inactive | TbHK1 confirm inactive
CSc1cccc(NC(=O)C2CCCN2S(=O)(=O)c2ccc(Br)s2)c1 (stereo not given)	TbHK1 inh 54 | G6PDH ctr inactive | TbHK1 confirm inactive
O=C(c1sc2cc(F)ccc2c1Cl)N1CCN(c2cccc(Cl)c2)CC1	none
Brc1ccc(Cn2c(-c3cncs3)nc3ccccc32)cc1	EP2 mod 70 | EP2 confirm inactive
c1ccc(-c2cnc(-c3ccccc3)nc2)cc1	TbHK1 inh 59 | G6PDH ctr inactive | TbHK1 confirm inactive
CCCCOC(=O)Cn1cnc2ccc(Br)cc2c1=O	TbHK1 inh 59 | G6PDH ctr inactive | TbHK1 confirm inactive
CCc1ccc2[nH]c(=O)c(CN(C(=O)Nc3ccccc3F)C3CCCC3)cc2c1	none (no result: PfG6PD inh, PHOSPHO1 block, HKDC1 inh, TbHK1 inh)

From PubChem BioAssay
